STEP inh – inhibitors of human striatal-enriched phosphatase STEP; recombinant STEP, OMFP fluorogenic substrate, fluorescence; inhibition, % at 20 µM; hit rate 0.25% among 360,000; AID 588621;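 active = inhibition at 20 µM, scaled per plate between control wells, above about 37%, limit read from the data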
Target sequence (P54829 whole entry, looked up): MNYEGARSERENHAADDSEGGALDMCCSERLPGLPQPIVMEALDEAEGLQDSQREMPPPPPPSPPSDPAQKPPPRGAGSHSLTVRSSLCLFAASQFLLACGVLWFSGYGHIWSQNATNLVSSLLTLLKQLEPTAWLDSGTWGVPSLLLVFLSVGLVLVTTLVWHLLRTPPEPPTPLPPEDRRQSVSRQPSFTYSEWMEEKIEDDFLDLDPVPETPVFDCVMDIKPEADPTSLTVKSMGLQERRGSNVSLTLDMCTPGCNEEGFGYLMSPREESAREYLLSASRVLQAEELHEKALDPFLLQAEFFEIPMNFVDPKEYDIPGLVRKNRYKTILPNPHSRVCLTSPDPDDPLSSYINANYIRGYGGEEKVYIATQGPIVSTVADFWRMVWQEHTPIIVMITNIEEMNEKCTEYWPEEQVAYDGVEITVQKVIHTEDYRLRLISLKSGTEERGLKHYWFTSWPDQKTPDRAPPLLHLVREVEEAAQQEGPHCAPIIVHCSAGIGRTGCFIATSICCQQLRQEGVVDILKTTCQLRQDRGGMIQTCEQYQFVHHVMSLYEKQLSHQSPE
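Also added – OMFP at 25 µM · Test system – STEP tyrosine phosphatase · Technique – FITC-channel fluorescence of OMFP product · Schedule – 20 min at room temperature, dark · Evaluation – control-normalized % inhibition with plate pattern correction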
rCAG binder – binds r(CAG) RNA repeats; r(CAG) RNA repeat, TO-PRO-1 dye displacement fluorescence; hit rate 1.3% among 370,000; AID 651821; inhibition, % at 3 µM;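 active = inhibition above the plate cutoff, the mean of all test compounds on that plate plus 3 SD, cut at about 35% in these data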;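 also: higher means more dye released from RNA so lower well fluorescence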
LMPTP inh – blocks human LMPTP phosphatase; P24666; recombinant LMPTP-A, OMFP fluorogenic substrate, fluorescence intensity; inhibition, % at 20 µM; hit rate 0.22% among 360,000; AID 651560;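 active = compounds that cut the enzyme signal by at least half of the control window in the single-dose screen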
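Assay system: LMPTP-A enzyme. Input: 0.625 nM LMPTP-A final. Probe or stimulus: 400 µM OMFP. Compound dosing: single 20 µM dose. Schedule: 50 min dark incubation at room temperature. Detection: fluorescence intensity of OMFP turnover product. Read-out: percent inhibition versus substrate-only and uninhibited controls. Benchmarks: no-enzyme low control, uninhibited high control.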
Scp1 inh – inhibitors of human Scp-1 phosphatase. Q9GZU7. hit rate 0.88% among 340,000. Recombinant Scp1, phosphopeptide, malachite green phosphate absorbance. AID 493091. inhibition, % at 20 µM;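 active = inhibition above about 50% at 20 µM, limit read from the data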
Target sequence (Q9GZU7 76-261 limits assumed): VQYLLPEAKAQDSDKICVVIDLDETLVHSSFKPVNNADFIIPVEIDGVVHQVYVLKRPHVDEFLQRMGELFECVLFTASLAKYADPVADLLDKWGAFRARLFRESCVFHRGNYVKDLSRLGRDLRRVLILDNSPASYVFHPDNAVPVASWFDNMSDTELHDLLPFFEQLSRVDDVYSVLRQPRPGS
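Assay system: SCP-1 catalytic fragment, aa 76-261 | Buffer or medium: Tris acetate buffer pH 5.5 with MgCl2 and Tween-20 | Compound: One concentration, 20 µM, with 1.0% DMSO | Also added: Phospho 17-mer peptide substrate | Signal: Absorbance at 630 nm | Incubation: 45 min enzyme reaction at room temperature | Measure: % inhibition of SCP-1 phosphate liberation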
NadD block – inhibitors of Staphylococcus aureus NadD | purified NadD enzyme, colorimetric absorbance read-out | hit rate 0.78% among 360,000 | inhibition, % at 20 µM; in the data active = inhibition above about 26%
Scp-1 conf – confirmation of human Scp-1 phosphatase inhibitors; shares compounds with Scp1 inh; recombinant SCP-1 catalytic domain, phosphate release, malachite green absorbance; inhibition, % at 20 µM; hit rate 61% among 2,500; AID 540281
Scp-1 MG ctr – interferes with malachite green readout, flagging false Scp-1 hits; shares compounds with Scp1 inh; Colorimetric interference counterscreen, malachite green absorbance 630 nm; apparent inhibition (interference), % at 20 µM; 2,500 tested, under 10 active; AID 540313;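 also: compounds added after enzyme reaction finished so only phosphate colour detection is probed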
Scp-1 Tm shift – validation of human Scp-1 inhibitors by thermal shift binding; shares compounds with Scp1 inh; thermal shift relative to vanadate control, % at 40 µM; Recombinant SCP1, Sypro Orange thermal shift Tm; hit rate 25% among 1,500;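 active = substances whose mean melting-temperature shift, as a percentage of the reference inhibitor's shift, reaches about 5.3%, limit read from the data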
STEP conf – STEP (human) phosphatase inhibition, single concentration confirmation; shares compounds with STEP inh; recombinant STEP, OMFP fluorogenic substrate, fluorescence; inhibition, % at 20 µM; hit rate 32% among 520; call rule not given here
rCAG binder conf – r(CAG) RNA repeat binding, confirmation | shares compounds with rCAG binder | inhibition, % at 3 µM | AID 652065 | hit rate 70% among 4,300 | TO-PRO-1 dye displacement fluorescence;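 active = inhibition above a per-plate cutoff, the mean inhibition of sample wells plus 3 SD, cut at about 35% in these data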;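 also: loss of TO-PRO-1 fluorescence as compound displaces dye from 1x1 AA loop RNA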
DNA CAG counter – disrupts DNA CAG TO-PRO-1 complex, flagging rCAG hits | AID 652068 | inhibition, % at 3 µM | d(CAG) DNA oligo TO-PRO-1 dye displacement, fluorescence | shares compounds with rCAG binder | hit rate 94% among 4,300;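 active = inhibition above its plate's cutoff, the mean test-well inhibition plus 3 SD, cut at about 4.8% in these data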;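 also: hits displace the dye from DNA and so lower well fluorescence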
Large screens that a line does not name were inactive (follow-up assays come after a bar, where shown). Compounds with a hit are over-represented: about 2.6% of the library has one in this group of screens.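 The calls were made as follows, unless noted: active = inhibition of at least 30% at 20 µM; inactive = the rest.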

CN1CCC2(CC1)N=C(c1ccc(F)cc1)C(=S)N2	STEP inh 78 | STEP conf 28
O=C(NC1CCCCC1)N1Cc2ccc(Br)cc2-n2nncc2C1	none (no result: STEP inh, LMPTP inh, Scp1 inh, NadD block)
CCOc1cccc(N2C(=O)/C(=C/c3ccco3)C(=O)NC2=S)c1	STEP inh 56, rCAG binder 69, Scp1 inh 74 | Scp-1 conf 70 | Scp-1 MG ctr inactive | Scp-1 Tm shift 6.4 | rCAG binder conf 68 | DNA CAG counter 35
C[C@H](Cc1ccc(OCC(=O)O)cc1)NC[C@H](O)c1cccc(Cl)c1	none (no result: STEP inh, LMPTP inh, Scp1 inh, NadD block)
O=C1NC(=O)N(c2ccc3c(c2)OCO3)C(=O)/C1=C\c1ccc(-c2ccccc2C(=O)O)o1	Scp1 inh 56 | Scp-1 conf 52 | Scp-1 MG ctr inactive | Scp-1 Tm shift inactive
Cc1ccc(/C=C2/C(=O)NC(=O)N(CCc3ccc(F)cc3)C2=O)o1	none
CN1CC[C@]23c4c5ccc(O)c4OC2[C@H](O)C=CC3[C@H]1C5 (stereo not given in full)	none
CC(C)C(NC(=O)OCc1ccccc1)P(=O)(Oc1ccccc1)Oc1ccccc1 (stereo not given)	none (no result: STEP inh, LMPTP inh, Scp1 inh, NadD block)
O=C1NC(=O)N(CCc2ccc(F)cc2)C(=O)/C1=C/c1ccco1	STEP inh 48, rCAG binder 74, LMPTP inh 66, Scp1 inh 92, NadD block 34 | Scp-1 conf 66 | Scp-1 MG ctr inactive | Scp-1 Tm shift inactive
COP(=O)(OC)OC=C(Cl)Cl	none (no result: STEP inh, LMPTP inh, Scp1 inh, NadD block)
COC(=O)C1=C(c2cccc(C#N)c2)C[C@@H]2CC[C@H]1N2C(=O)NCCO	Scp1 inh 71 | Scp-1 conf inactive | Scp-1 MG ctr inactive
CCCC[N+]12CCC(CC1)C(=C(c1ccccc1)c1ccccc1)C2	Scp1 inh 98 | Scp-1 conf 86 | Scp-1 MG ctr inactive | Scp-1 Tm shift inactive
COc1ccc(C(=O)N/N=C/C23CC[C@@H](O)CC2(O)CC[C@@H]2[C@@H]3CCC3(C)C(C4=CC(=O)OC4)CCC23O)cc1 (stereo not given in full)	Scp1 inh 56 | Scp-1 conf inactive | Scp-1 MG ctr inactive
CN1CCC(OC(=O)Cc2ccccc2)CC1	none
Cc1cc(N2CCNC[C@@H]2C)ccc1N1CC[C@@H](O)C1	none (no result: STEP inh, LMPTP inh, Scp1 inh, NadD block)
COc1cc(O)c2c(c1)/C=C/C[C@H](O)[C@H](O)[C@@H](O)/C=C/C[C@H](C)OC2=O	none (no result: STEP inh, LMPTP inh, Scp1 inh, NadD block)
C[C@]12CCC3C(CC[C@H]4C[C@@H](O)CC[C@]34C)C1C[C@@H](Br)[C@@H]2O (stereo not given in full)	Scp1 inh 59 (no result: STEP inh, LMPTP inh, NadD block) | Scp-1 conf inactive | Scp-1 MG ctr inactive
C[N+](C)(C)c1ccccc1	Scp1 inh 52 | Scp-1 conf inactive | Scp-1 MG ctr inactive
COc1ccc2c3c1OC1C(O)C=CC4C(C2)[N+](C)(C)CCC341 (stereo not given)	Scp1 inh 89 | Scp-1 conf 78 | Scp-1 MG ctr inactive | Scp-1 Tm shift inactive
O=C1CC[C@@]2(O)[C@H]3Cc4ccc(O)c5c4[C@@]2(CCN3CC2CC2)C1O5 (stereo not given in full)	none (no result: STEP inh, LMPTP inh, Scp1 inh, NadD block)
Cc1ccc(OC(=O)N(C)C[C@H]2OCc3cnnn3CCCC(=O)N([C@H](C)CO)C[C@H]2C)cc1	none (no result: STEP inh, LMPTP inh, Scp1 inh, NadD block)
Cc1ccc(Cn2cc(C=O)c(-c3ccc(C)cc3)n2)cc1	STEP inh 74 | STEP conf 27
O=C(NCCN1CCC2(CC1)C(=O)NCN2c1ccccc1)c1ccc(Cl)c(Cl)c1	none (no result: STEP inh, LMPTP inh, Scp1 inh, NadD block)
COc1ccc(/C=C/C=C2C(=O)NC(=S)NC2=O)cc1	Scp1 inh 50 | Scp-1 conf inactive | Scp-1 MG ctr inactive
C[N+]1(CC(COCc2ccccc2)OC(=O)Cc2ccccc2)CCOCC1 (stereo not given)	Scp1 inh 112 | Scp-1 conf 89 | Scp-1 MG ctr inactive | Scp-1 Tm shift inactive
O=C(NC1CC1)c1cn(Cc2ccccc2)nc1-c1ccccc1	none
COC(=O)C1=C(c2cccc(C#N)c2)C[C@@H]2CC[C@H]1N2C(=O)NCCNC(C)=O	none
CN1CCN(C(=O)COc2ccc(S(=O)(=O)N(C)Cc3ccccc3)cc2)CC1	none
O=[N+]([O-])c1cc(S(=O)(=O)c2ccc(O)c([N+](=O)[O-])c2)ccc1O	rCAG binder 38, Scp1 inh 56 | Scp-1 conf 61 | Scp-1 MG ctr inactive | Scp-1 Tm shift 17 | rCAG binder conf inactive | DNA CAG counter 7.7
CCC(=O)C(CCN1CCOCC1)(c1ccccc1)c1ccccc1	none
CCOc1cc(C=C2C(=O)NC(=S)NC2=O)ccc1O	none | Scp-1 conf inactive | Scp-1 MG ctr inactive
COc1ccc2nc(-c3ccc(CN4CCC(n5nnc6ccccc65)CC4)cc3)c(-c3ccccc3)nc2c1	none (no result: STEP inh, LMPTP inh, Scp1 inh, NadD block)
COc1ccc(CN2C(=O)NC(=O)/C(=C\c3ccco3)C2=O)cc1	rCAG binder 43, Scp1 inh 82 | Scp-1 conf 58 | Scp-1 MG ctr inactive | Scp-1 Tm shift 5.5 | rCAG binder conf inactive | DNA CAG counter 12
CN1CCN(C(=O)COc2ccc(N(C)S(=O)(=O)c3ccc(F)cc3)cc2)CC1	Scp1 inh 68 | Scp-1 conf inactive | Scp-1 MG ctr inactive
Cc1ccc(C(=O)NCCN2CCC3(CC2)C(=O)NCN3c2ccccc2)cc1	none (no result: STEP inh, LMPTP inh, Scp1 inh, NadD block)
CC12CC[C@H]3[C@@H](CCC4(O)C[C@H](O)CCC34/C=N/NC(=O)c3ccc(O)cc3)C1(O)CCC2C1=CC(=O)OC1 (stereo not given in full)	none
O=C(CN1C(=O)CN=C(c2ccccc2)c2cc(Cl)ccc21)NC1CCCCC1	none (no result: STEP inh, LMPTP inh, Scp1 inh, NadD block)
COc1cccc(N2C(=O)/C(=C/c3ccc(C)o3)C(=O)NC2=S)c1	none
C[N+]1(CC2COC(c3ccco3)O2)CCCCC1 (stereo not given)	Scp1 inh 109 | Scp-1 conf 84 | Scp-1 MG ctr inactive | Scp-1 Tm shift inactive
CC(C)[N+](C)(CCC(C(N)=O)(c1ccccc1)c1ccccc1)C(C)C	Scp1 inh 99 | Scp-1 conf 91 | Scp-1 MG ctr inactive | Scp-1 Tm shift inactive
CC(C)Cc1[nH]c(=O)c(C#N)c2c1CCC2	Scp1 inh 87 | Scp-1 conf inactive | Scp-1 MG ctr inactive

Compound activity (PubChem)
